MT stabilizer – stabilizes microtubules in HeLa cells; HeLa tubulin immunostaining HCS, 24 h; share of cells brighter than vehicle mean+2SD; % tubulin-high responders, % at 10 µM; actives 0.83% (n = 200,000); AID 2205;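 active means plate Z-score above 3 for both tubulin-high and condensed-nucleus cell shares, with cell loss under 80%, at 10 µM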;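 further: anti alpha tubulin signal scored within the nucleus-defined area of each cell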
ABCG2 block – human ABCG2 inhibition, ABCB1 as counter-screen | Q9UNQ0 | IgMXP3 cells, JC-1 efflux, flow cytometry | inhibition, % at 6.6 µM | actives 0.1% (n = 190,000);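 active means inhibition above 80%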
Target sequence (Q9UNQ0 whole entry, looked up): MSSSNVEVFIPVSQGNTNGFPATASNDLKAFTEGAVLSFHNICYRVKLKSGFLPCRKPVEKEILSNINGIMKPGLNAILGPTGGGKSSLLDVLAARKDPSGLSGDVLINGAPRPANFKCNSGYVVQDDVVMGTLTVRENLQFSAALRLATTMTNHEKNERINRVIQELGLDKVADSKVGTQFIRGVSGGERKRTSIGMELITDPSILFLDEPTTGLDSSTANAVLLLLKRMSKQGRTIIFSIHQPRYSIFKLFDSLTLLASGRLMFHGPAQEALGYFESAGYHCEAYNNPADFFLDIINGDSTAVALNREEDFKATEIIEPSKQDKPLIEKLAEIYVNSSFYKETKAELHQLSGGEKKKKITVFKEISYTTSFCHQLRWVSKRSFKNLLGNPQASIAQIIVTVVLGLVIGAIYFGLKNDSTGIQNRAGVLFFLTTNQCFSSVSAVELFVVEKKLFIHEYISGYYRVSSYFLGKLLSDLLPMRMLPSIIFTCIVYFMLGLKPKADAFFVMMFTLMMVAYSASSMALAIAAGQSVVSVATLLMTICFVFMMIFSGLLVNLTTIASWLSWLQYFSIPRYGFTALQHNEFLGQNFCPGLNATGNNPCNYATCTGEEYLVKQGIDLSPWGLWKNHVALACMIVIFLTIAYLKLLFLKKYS
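Read-out basis: Efflux inhibition in percent versus controls | Test system: ABCG2 IgMXP3 and barcoded ABCB1 CCRF-Adr cell mix | Quantity: 3 million cells/mL in well | Schedule: 10 min at 25 °C | Control set: Nicardipine as high control, DMSO as low control | Reagent: JC-1 as fluorescent efflux pump substrate | Signal: Flow cytometry of retained JC-1 fluorescence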
b-catenin transl – beta-catenin nuclear translocation modulation | nuclear translocation activity, % at 5 µM | actives 0.3% (n = 190,000) | HeLa beta-catenin nuclear translocation, immunofluorescence imaging;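 active means nuclear translocation activity above 50% at 5 µM, with a well cell count of 50 or more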;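 further: per-cell ratio of nuclear to cytoplasmic median beta-catenin stain intensity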
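Test system: HeLa cells, endogenous beta-catenin; Compound: single 5 µM dose plus 0.02–20 µM confirmation series; Times: compound exposure 24 h at 37°C; Signal: fluorescence imaging of beta-catenin antibody stain plus DAPI; Read-out: % activation, nuclear-to-cytoplasmic median beta-catenin signal ratio per cell.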
ABCB1 block – inhibitors of human ABCB1 transporter, ABCG2 counter-screen; P08183; CCRF-Adr cells, JC-1 efflux, flow cytometry; inhibition, % at 6.6 µM; actives 0.067% (n = 190,000); AID 1326; in the data active means inhibition above about 40%;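 further: higher value means more JC-1 retained so stronger ABCB1 efflux block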
PKD1 kinase inh – PKD1 (human) kinase inhibition; Q15139; PKD1 kinase fluorescence polarization assay; inhibition, % (concentration not given with the values); actives 0.056% (n = 200,000); in the data active means inhibition above about 50%
Of the large screens only hits and unclear results are named; the others gave an inactive call. Compounds with a hit are over-represented: about 1% of the library has one in this group of screens.

Cc1ccc2[nH]c3c(=O)n(N)c(=O)[nH]c3c2c1	none (no result: MT stabilizer, ABCG2 block, ABCB1 block, PKD1 kinase inh)
CCC(=O)NC(=S)Nc1ccc(NC(=O)c2ccccc2[N+](=O)[O-])cc1	none
COc1ccccc1Nc1ncc(-c2cccs2)s1	b-catenin transl 107
CCOC(=O)c1cc(C#N)c(Oc2ccccc2)nc1-c1ccccc1	none
CCc1ccc(N/C(N)=N/c2nc(CSc3ccccn3)cc(=O)[nH]2)cc1	MT stabilizer 17
CCCC(=O)Nc1ccc(NC(=S)NC(=O)c2ccccc2[N+](=O)[O-])cc1	MT stabilizer 10 (no result: b-catenin transl)
O=C(/C=C/c1ccco1)NC(=S)Nc1cccc(-c2nc3ccccc3s2)c1	MT stabilizer 38.5 (no result: ABCG2 block, b-catenin transl, ABCB1 block)
O=C(N/N=C/c1ccsc1)c1cc(-c2cccs2)nc2ccccc12	MT stabilizer 10
CCOC(=O)c1ccc(N2CCOCC2)c(NC(=O)COCC(=O)O)c1	none (no result: MT stabilizer, ABCG2 block, ABCB1 block, PKD1 kinase inh)
CCCNC(=S)N1CC2(C)CN(C(=O)C(=O)OC)CC(C)(C1)C2=O	none
O=C(Nc1ccccc1)Oc1cccc(Br)c1	none (no result: MT stabilizer, ABCG2 block, ABCB1 block, PKD1 kinase inh)
O=C(CN1CCN(Cc2ccccc2Cl)C1=O)NCCCN1CCOCC1	none (no result: MT stabilizer, ABCG2 block, ABCB1 block, PKD1 kinase inh)
O=C(Cc1cccs1)NCc1cccs1	none
Cc1ccc(/C=N/NC(=O)c2cc(-c3cccnc3)nc3ccccc23)cc1	b-catenin transl 83
COc1ccc(OC)c(C2CC(=O)c3c([nH]c(C(=O)OCC4CCCO4)c3C)C2)c1 (configuration not stated)	MT stabilizer 31
COc1cc(C2Sc3ccccc3NC3=C2C(=O)OC3)cc(OC)c1OC (configuration not stated)	MT stabilizer 40
CCN1C(=O)/C(=C/C=C2/Sc3ccccc3N2CCO)SC1=S	none (no result: b-catenin transl)
O=C(O)c1csc(N/N=C/c2ccc(Br)cc2)n1	none
Cc1ccc(-c2csc3ncnc(Sc4nnc(CN5CCCCCC5=O)o4)c23)cc1	MT stabilizer 19
O=C(Cc1ccc(-n2cccc2)cc1)NCc1ccccc1Cl	MT stabilizer 25, b-catenin transl 63
Cc1ccc(-c2cc(C(=O)N/N=C/c3c(C)nn(-c4ccccc4)c3C)n[nH]2)s1	b-catenin transl 122.5
Cc1c(Cc2ccccc2)sc(NC(=O)/C=C/c2cccc3ccccc23)c1C(N)=O	MT stabilizer 18.2
CCOC(=O)c1sc(=NC(=O)CCS(=O)(=O)c2ccccc2)n(C)c1C	PKD1 kinase inh 90.6
O=C(N/N=C/c1ccc(F)cc1)c1cc(-c2ccco2)nc2ccccc12	b-catenin transl 53
Cc1cc(S(=O)(=O)Nc2ccc(F)cc2)c(C)s1	none
CC(C)(C)NC(=O)CSc1nc(-c2ccccc2)c(-c2ccccc2)[nH]1	MT stabilizer 15
CCOC(=O)c1cc(C(C)(C)C)oc1CNC(=O)c1c(C)oc2c1CCCC2	none
COc1ccc(/C=N/NC(=O)c2cc(OC)c(OC)c(OC)c2)cc1CN1CCc2cc(OC)c(OC)cc2C1C (configuration not stated)	MT stabilizer 20.3
CCCOCCOC(=O)c1[nH]c2c(c1C)C(=O)CC(c1cc(OC)ccc1OC)C2 (configuration not stated)	MT stabilizer 11
COC(=O)C1=C(Nc2ccc(C)cc2)C=C(C)C(C(=O)OC)C1c1ccc(OC)cc1 (configuration not stated)	MT stabilizer 31.2, b-catenin transl 72.4
CC(/C=N/NC(=O)c1cc(-c2ccncc2)nc2ccccc12)=C\c1ccco1	MT stabilizer 16
COc1ccc(N(C(=O)c2ccccc2C)S(=O)(=O)c2cccs2)cc1	MT stabilizer 15.5, b-catenin transl 98.7
Cc1onc(-c2ccccc2)c1C(=O)Nc1ccccc1N1CCOCC1	none
CC(=O)NC1=NN(C(C)=O)C(C)(c2cccs2)S1 (configuration not stated)	MT stabilizer 39
Clc1cnc2nc(SC/C=C/c3ccccc3)[nH]c2c1	none (no result: MT stabilizer, ABCG2 block, ABCB1 block, PKD1 kinase inh)
Cc1ccc(-n2c(=O)c3sccc3n(CC(=O)NCc3ccco3)c2=O)cc1	none
CCOc1ccc(Nc2cc(=O)oc3ccccc23)cc1	MT stabilizer 28.9
O=C(CCn1cnc(-c2ccccc2)c1-c1ccccc1)N/N=C/c1ccc(O)cc1	MT stabilizer 23.1
c1ccc(-c2cc(-c3nnc4n3N=C(c3ccc5ccccc5c3)CS4)[nH]n2)cc1	MT stabilizer 20.7
COc1cc(/C=N/Nc2snc(SC)c2C#N)ccc1O	MT stabilizer 49.1
COc1ccc(S(=O)(=O)NN(C)c2nc(C(F)(F)F)nc3ccccc23)cc1	MT stabilizer 25
Cc1cc(Cl)ccc1NC(=S)NCc1ccc(S(N)(=O)=O)cc1	none
COC(=O)c1ccc(C(C(=O)NC2CCCCC2)N(C(=O)Cc2cccs2)C2CC2)cc1 (configuration not stated)	none
CCOc1ccc(Nc2cc(C)nc(-n3nc(C)cc3C)n2)cc1	b-catenin transl 87
Cc1ccc(-n2ncc3c(NCc4ccco4)ncnc32)cc1C	MT stabilizer 9.4
CCN1C/C(=C\c2cccc([N+](=O)[O-])c2)C(=O)/C(=C/c2cccc([N+](=O)[O-])c2)C1	MT stabilizer 28.4
Cc1ccsc1/C=N\NC(=O)CCc1c(C)n[nH]c1C	none
NC(=O)CCn1ccc2ccccc21	none
O=C(Cc1ccccc1)NCc1ccc(-n2cccc2)cc1	b-catenin transl 52
COC(=O)c1cc2ccsc2n1CC(=O)Nc1ccc(N(C)C)cc1	none
COc1ccc(NC(=O)Nc2ccc(F)cc2F)cc1	none
CCNS(=O)(=O)c1ccc(NC(=O)c2ccc(Cn3cc([N+](=O)[O-])cn3)o2)cc1	none
c1ccc2c(SCc3cn4ccccc4n3)nncc2c1	none
COc1ccc(NC(=O)c2ccc3c(c2)NC(=O)CO3)cc1OC	none
CC(Sc1nnc2ccccn12)C(=O)Nc1ncc(Cl)cc1Cl (configuration not stated)	none
COc1ccc(NS(=O)(=O)c2ccc(C(=O)N3CCN(Cc4ccccc4)CC3)cc2)cc1	none
O=C(N/N=C/c1ccc2c(c1)OCO2)c1cc(-c2ccccc2Cl)nc2ccccc12	none (no result: b-catenin transl)
O=C1c2ccccc2-c2nc3ncnn3c(-c3ccccc3)c21	none (no result: ABCG2 block, b-catenin transl, ABCB1 block)
COc1ccc(CCNC(=O)Cc2c(Cl)cccc2Cl)cc1	none
COc1cccc(C2=CC(c3cccs3)n3nnnc3N2)c1 (configuration not stated)	MT stabilizer 33.4
O=S(=O)(c1cc(-c2nnc(-c3ccc(Br)cc3)o2)ccc1Br)N1CCCCCC1	MT stabilizer 43
CCOC(=O)c1[nH]c(C)c(C(=O)Nc2ccccc2C)c1C	MT stabilizer 30.6
COc1ccc(Nc2ncnc3scc(-c4ccc(OC)cc4)c23)cc1	MT stabilizer 13.1 (no result: b-catenin transl)
COc1ccc(S(=O)(=O)N(C(=O)c2ccncc2)c2ccc3oc4c(c3c2)CCCC4)cc1	MT stabilizer 22.4
C/C(=N\NC(=S)Nc1ccc(F)cc1)c1ccc2c(c1)OCCO2	MT stabilizer 22 (no result: b-catenin transl)
